Measured values from ChEMBL document CHEMBL4513216, “Probing the Open Global Health Chemical Diversity Library for Multistage-Active Starting Points for Next-Generation Antimalarials” (ACS Infect Dis, 2020).

assay: Toxicity liver stage against HepG2, at 10uM; type: cell-based; set-up: test concentration 10 uM, cell line HepG2-A16-CD81EGFP; conditions: human, HepG2-A16-CD81EGFP cells; read-out: INHIBITION
Procedure, shortened: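 Uninfected HepG2-A16-CD81EGFP cells, 3 × 10^3 per well, 1536-well, plated on prespotted compound at 10 μM final, parasite-free screening media added to match infected plates; puromycin 10 μM positive, DMSO 0.5% negative; run in parallel with 48 h PbLuc assay at 37 °C, 5% CO2; viability by CellTiter-Glo luminescence, normalized to controls.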

Going from `Cc1nnc2n1CCN(C(C(N)=O)c1ccc(F)cc1)C2` (configuration not stated) to `CC(NC(=O)Nc1cc(F)ccc1N1CCCCC1)c1nncn1C` (configuration not stated), the cytotoxicity at 10 µM rises from -13.5% to -3.36%.

Compared with `CC(C)CNC(=O)Cn1ccc2ccccc21`, `O=C(Cn1ccc(=O)[nH]c1=O)Nc1ccccc1F` is higher in cytotoxicity at 10 µM: -43.4% for the first, -0.691% for the second.

Going from `CC(C)Cc1nc(NC(=O)c2cccnc2)n[nH]1` to `Cc1noc(C2(C)CCCN(C(=O)c3cccnc3)C2)n1` (configuration not stated), the cytotoxicity at 10 µM falls from -1.18% to -13.4%.

Going from `CC(=O)Nc1cccc2c1ccn2CC(=O)Nc1ncc[nH]1` to `COc1cccc(NC(=O)CC2Cn3ncnc3NC2=O)c1` (configuration not stated), the cytotoxicity at 10 µM falls from 5.83% to 4.4%.

First: CCOc1ccc2oc(-c3cn(C)nc3C)c(O)c(=O)c2c1
Second: Cc1ccc(CN2CCn3c(COc4cccnc4)cnc3C2C)o1 (configuration not stated)
The cytotoxicity at 10 µM of the first is higher: 7.72% for the first, -111% for the second.

Going from `CNC(=O)c1ccc(C2CN(c3cc(C)nc(N)n3)CCO2)nc1` (configuration not stated) to `CNc1cc(C2CN(C(=O)c3cnn(C)c3)CCO2)nc(C)n1` (configuration not stated), the cytotoxicity at 10 µM falls from 2.02% to -5.42%.

Compared with `CO[C@H]1CN(Cc2nc3ccccc3n2C)C[C@@]12CCCO2`, `COCCN1CCO[C@H]2CN(Cc3cccc(C)n3)C[C@H]21` is lower in cytotoxicity at 10 µM: 4.32% for the first, -116% for the second.

Going from `Cc1nc(CN2CCC2(CCCc2ccccn2)C(=O)N(C)C)co1` (configuration not stated) to `CCCn1cc(CN2CCCC2c2nccc(CN(C)C)n2)cn1` (configuration not stated), the cytotoxicity at 10 µM rises from 11.4% to 19.7%.

First: Cc1nc(C)c(C(=O)N2Cc3ccccc3OCC2Cn2ccnc2)o1 (configuration not stated)
Second: CN(CC1COc2ccccc2O1)C(=O)C1=NN(C)C(=O)CC1 (configuration not stated)
The cytotoxicity at 10 µM of the first is higher: 7.92% for the first, -52.2% for the second.

Going from `Cc1cc(C)nc(N2CCC(Cn3cc(C(=O)N(C)C)cn3)CC2)n1` to `Cc1ccc(N2CCO[C@H]3CN(Cc4cnn(C)c4)C[C@H]32)nn1`, the cytotoxicity at 10 µM falls from 6.28% to 3.86%.

Going from `Fc1ccccc1Oc1nccnc1C1CCN(C2CCOCC2)CC1` to `Cc1nc(Nc2cnccn2)cc(C2CCCN2C2CCOCC2)n1` (configuration not stated), the cytotoxicity at 10 µM falls from 13.9% to -17.3%.

Going from `NCc1cccc(-c2cccnc2C(=O)NCCN2CCOCC2)c1` to `CC1(C(=O)N2CCOCC2)CN(Cc2ccccc2F)CCO1` (configuration not stated), the cytotoxicity at 10 µM rises from -1.29% to 2.03%.

Going from `CN(C)S(=O)(=O)N1CCCC(c2ccncn2)C1` (configuration not stated) to `CC(C)N(C)Cc1cc(=O)n2c(n1)CN(S(=O)(=O)C1CC1)CCC2`, the cytotoxicity at 10 µM rises from -15.3% to 0.819%.

Compared with `C=C(C)CN1CCN(Cc2cnc(OC)nc2)CC1`, `CCOC(=O)N1CCN(CC(=O)Nc2ccc(F)cc2Cl)CC1` is higher in cytotoxicity at 10 µM: 5.16% for the first, 6% for the second.

Going from `O=C(c1cccnn1)N1C[C@@H]2CC[C@H](Oc3cccc(F)c3)[C@@H]2C1` to `COc1ccc(CN(C)[C@@H]2CN(C(=O)c3ccccc3)C[C@H]2O)cc1`, the cytotoxicity at 10 µM rises from -13.6% to -2.64%.

Compared with `CC(C)c1nnc(NC(=O)NCc2cccnc2NCCN(C)C)s1`, `CC(C)n1cnnc1CNC(=O)CCCOc1ccccc1Cl` is lower in cytotoxicity at 10 µM: 3.92% for the first, -3.51% for the second.

First: Cc1nn(C)c(C)c1NC(=O)CN1CCOC(CN(C)C)C1 (configuration not stated)
Second: Cn1ncc(N2CCOC(CCNC(=O)CO)C2)cc1=O (configuration not stated)
The cytotoxicity at 10 µM of the first is lower: -8.72% for the first, -8.58% for the second.

Going from `N#Cc1ccc(CN2CCN(Cc3ccncc3Cl)CC2=O)cc1` to `CCn1cc(CN2CCCC2c2nc(-c3ccccc3)no2)cc1C#N` (configuration not stated), the cytotoxicity at 10 µM falls from 6.43% to 0.165%.

Going from `COc1ccc(N(CCC(N)=O)C(=O)CSc2ccc(Cl)cc2)cc1` to `COc1ccc(CCN2CCOC(Cn3nc(C)nc3C)C2)cc1` (configuration not stated), the cytotoxicity at 10 µM rises from -4.37% to 2.29%.

First: COCCCn1nnc(C2(NC(=O)c3ccccc3)CCCC2)n1
Second: N#Cc1cccc(N2CCCC(CO)(CCOc3ccccc3)C2)n1 (configuration not stated)
The cytotoxicity at 10 µM of the first is higher: 9.24% for the first, -47.2% for the second.

First: CS(=O)(=O)NCCC(=O)N1CCCC1c1noc(C2CC2)n1 (configuration not stated)
Second: CCn1cc(CN2CCCC2c2nc(C(C)C)no2)cc1C#N (configuration not stated)
The cytotoxicity at 10 µM of the first is lower: -10.4% for the first, 1.44% for the second.

First: N#Cc1ccc(NCC(O)c2ccco2)c(C(F)(F)F)c1 (configuration not stated)
Second: N#Cc1cc2c(=O)n(CC(O)Cc3ccccc3)ccc2[nH]c1=O (configuration not stated)
The cytotoxicity at 10 µM of the first is lower: -31.7% for the first, 2.86% for the second.

Going from `Cc1nc(CNC(=O)C(C)(C)c2ccc(F)cc2)no1` to `CCc1cccc(C)c1NC(=O)c1ccccc1N(C)S(C)(=O)=O`, the cytotoxicity at 10 µM rises from 6.08% to 17.8%.

Compared with `O=C(NCCc1ccccc1)N1CCCCC1C1OCCO1` (configuration not stated), `O=C(CCC1CCN(C2Cc3ccccc3C2)CC1)NCC1CCCO1` (configuration not stated) is higher in cytotoxicity at 10 µM: -45.2% for the first, 7.36% for the second.

Going from `O=C(c1ccc[nH]1)N1CCc2ncc(Cn3cccn3)n2CC1` to `CCN1CCc2[nH]cnc2C12CCN(C(=O)CCc1cccs1)CC2`, the cytotoxicity at 10 µM rises from -0.469% to 0.688%.

First: Cn1ncc2c1C(COCC1CC1)CN(C(=O)c1ccoc1)C2 (configuration not stated)
Second: CCn1ncc2c1C(COC)N(C(=O)Cc1cccs1)CC2 (configuration not stated)
The cytotoxicity at 10 µM of the first is higher: -2.18% for the first, -109% for the second.

Going from `O=C(Cc1ccco1)N1C[C@@H]2COC[C@]2(COCC2CCOCC2)C1` to `O=C(NC1CC1)[C@@]12CCO[C@@H]1CCN(Cc1ccc3c(c1)OCO3)C2`, the cytotoxicity at 10 µM rises from -102% to -2.87%.

Compared with `CC(C)c1noc(CN(C)C(=O)c2ncn[nH]2)n1`, `Cc1nc(NC(=O)N(C)Cc2ccsc2)nn1C` is lower in cytotoxicity at 10 µM: 6.2% for the first, 1.81% for the second.

Compared with `O=C(c1cn[nH]c1)N1CCC2(CCCN(Cc3ccc(F)c(F)c3)C2)C1` (configuration not stated), `Cc1cc(F)ccc1C(=O)N1CCN(C)C2(CCC(=O)N(C)CC2)C1` (configuration not stated) is lower in cytotoxicity at 10 µM: 6.07% for the first, 4.78% for the second.

First: CCO[C@H]1C[C@@H](O)C12CCN(C1CCN(c3ccccc3)CC1)CC2
Second: CC(C)=CCN1CCN(C(=O)COc2ccccc2)[C@H]2CS(=O)(=O)C[C@H]21
The cytotoxicity at 10 µM of the first is higher: 4.24% for the first, -1.64% for the second.

Compared with `Cc1oncc1C(=O)N1CCC(O)(CN2CCOCC2)C(C)(C)C1` (configuration not stated), `O=C([C@H]1CC[C@@H]2[C@@H](CCN2C2CCOCC2)O1)N1CCOCC1` is higher in cytotoxicity at 10 µM: -5.26% for the first, -0.824% for the second.

Going from `COc1cccc(CC2CN(C3CCC3)CCO2)c1` (configuration not stated) to `Cc1cccc(CN2CCCC(O)(CNCCN3CCCCC3)C2=O)c1` (configuration not stated), the cytotoxicity at 10 µM rises from 0.388% to 1.02%.

Compared with `Cc1cccnc1N1CCC(c2nccn2Cc2cscn2)CC1`, `CNc1ncc(CN(C)C(=O)c2cccc(-n3cccn3)c2)cn1` is lower in cytotoxicity at 10 µM: -0.65% for the first, -2.38% for the second.

Compared with `Cc1nc2c(c(NCCc3nc4c(s3)CCCC4)n1)CCNCC2`, `Cc1nc(C2CCNC2)nc2c1CCC(=O)N2CC(C)C` (configuration not stated) is higher in cytotoxicity at 10 µM: -7.33% for the first, 2.04% for the second.

First: CCSCCNc1nc2c(s1)c(C)nn2C
Second: Cc1nc(NC(=O)NC2CC(=O)N(C)C2)nn1C (configuration not stated)
The cytotoxicity at 10 µM of the first is higher: -0.145% for the first, -12.2% for the second.

Compared with `CCCc1nc(N[C@H]2COC[C@@H]2N2CCCC2)c2cnn(C)c2n1`, `Cn1cc(-c2ncnc3c2CCN(CC2CCOC2)CC3)cn1` (configuration not stated) is lower in cytotoxicity at 10 µM: -6.56% for the first, -112% for the second.

Compared with `CN(C)S(=O)(=O)NCc1cccnc1Oc1ccccc1`, `CCC(NS(=O)(=O)c1ccc(C(=O)NC2CC2)cc1)c1ccnn1C` (configuration not stated) is higher in cytotoxicity at 10 µM: 1.6% for the first, 9.65% for the second.

Compared with `Cc1ccc(OC2(C(=O)O)CCN(C/C=C/c3ccco3)CC2)c(C)n1`, `CCOC1COC2(CCN(Cc3cccc(C)n3)CC2)C1` (configuration not stated) is higher in cytotoxicity at 10 µM: 0.449% for the first, 11.8% for the second.

First: CN(C(=O)c1ccccc1NCC(=O)O)C(C1CC1)C1CC1
Second: CN1C(=O)[C@@H]2CC[C@H]1CN(C(=O)c1sccc1S(N)(=O)=O)C2
The cytotoxicity at 10 µM of the first is lower: 1.73% for the first, 5.6% for the second.

Going from `Cc1csc(N2CCN(CC(=O)N3CCNC3=O)CC2C)n1` (configuration not stated) to `COc1ncccc1C(=O)N1CCC2(CC1)CC(OC)CO2` (configuration not stated), the cytotoxicity at 10 µM falls from -12.4% to -97%.

Compared with `CC(C)N(C)Cc1cncc2c1CCN(C1CCOCC1)C2`, `CC=C(C)C(=O)NS(=O)(=O)c1ccc(Cl)cn1` is higher in cytotoxicity at 10 µM: 5.88% for the first, 7.04% for the second.
